How the values were obtained:
[1] = tested on: aPL pool sera / IIa‐8.0‐biot‐2x; assay: inhibition of aPL binding to IIa‐8.0‐biot‐2x ELISA; type: biochemical, human; conditions: preincubation 90 min, room temperature; 1, 10 and 100 μg/ml; n = 3–4; Figure 7A
In short: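 Pooled plasma from 11 APS patients (aPL pool sera) was preincubated for 90 min at room temperature with increasing concentrations (1, 10, 100) of monomeric peptide. It was then run in the anti-β2GP1 IgG ELISA on streptavidin-coated plates bearing the biotinylated dimeric peptide. Bound IgG was detected with anti-human secondary antibody (IRDye800CW or HRP) as fluorescence (AU) or A405. Mean ± SEM, n = 3–4.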

aPL pool = assay: custom immunoassay; type: binding, human; conditions: coated on plate (10 μg/ml); aPL pool 1/10 dilution; n = 9
[2] = tested on: aPL from pool of plasma from 11 human patients; assay: surface plasmon resonance, aPL over immobilized biotinylated peptide; type: binding; conditions: shape of stabilization curves; Figures 3C, 3D, 4E

Row | Sequence | inhibition of aPL binding to IIa‐8.0‐biot‐2x, monomeric peptide [1] | ability to interact with aPL compared with β2GP1 (aPL pool) | sustained interaction / stability of binding with aPL [2]
1 | VSRGGMRKFICPLTG [R39‐R43] | failed to significantly inhibit | same ability to interact with aPL than β2GP1 | –
2 | VSRGGMRKKKKPLTG [Ib‐1‐biot] | – | – | neither R39‐R43‐biot nor Ib‐1‐biot have sustained interaction with aPL

Source: publication PMC9592562 (Research and Practice in Thrombosis and Haemostasis, 2022)
